What was measured:
NTPDase1 = test: Kinetic parameter Km value for Bovine spleen NTPDase1 hydrolysis.; type: ADME, Bos taurus; conditions: cattle
Procedure, shortened: (§1)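 Semipurified bovine spleen particulate NTPDase1 (about 1 μg protein), preincubated 3 min at 37 °C in 8 mM CaCl2, 5 mM tetramisole, 50 mM imidazole, 50 mM Tris pH 7.5. The reaction was started with substrate at 10–100 μM and stopped after 7 min with malachite green to read Pi release. Apparent Km and Vmax came from a Woolf–Augustinson–Hofstee plot; assays were run in triplicate.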

Bos taurus = species on record: Bos taurus; test: Kinetic parameter Vmax value for Bovine spleen NTPDase1 hydrolysis.; type: ADME; conditions: cattle; procedure, shortened: as §1
[1] = Half life was determined; type: ADME
Procedure, shortened: (§2)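 ³¹P NMR follow-up of hydrolysis at 37 °C. At pH 7.4 the diastereoisomeric mixture (tetrasodium salt) was held in Tris-HCl buffer and recorded for 3 weeks at 1–3 day intervals; hydrolysis came from Pγ (−7.5 ppm) versus inorganic phosphate (1.7 ppm) integrals. At pH 1.4 the sample was in KCl/HCl buffer with D2O, recorded for 17 h every 0.5 h; Pβ intensity versus time was fit to pseudo-first-order kinetics.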

[2] = Hydrolysis rate constant was determined; type: ADME; procedure, shortened: as §2
P2Y purinoceptor 1 = P2Y purinoceptor 1 (Rattus norvegicus, UniProt P49651); test: Agonists activity was evaluated by release of [Ca2+] release of HEK 293 cells stably transfected with rat-brain P2Y purinoceptor 1 (P2Y1-R); type: functional, cell-based, HEK293
Sequence of P2Y purinoceptor 1 (P49651 whole entry, the tested form may be a part): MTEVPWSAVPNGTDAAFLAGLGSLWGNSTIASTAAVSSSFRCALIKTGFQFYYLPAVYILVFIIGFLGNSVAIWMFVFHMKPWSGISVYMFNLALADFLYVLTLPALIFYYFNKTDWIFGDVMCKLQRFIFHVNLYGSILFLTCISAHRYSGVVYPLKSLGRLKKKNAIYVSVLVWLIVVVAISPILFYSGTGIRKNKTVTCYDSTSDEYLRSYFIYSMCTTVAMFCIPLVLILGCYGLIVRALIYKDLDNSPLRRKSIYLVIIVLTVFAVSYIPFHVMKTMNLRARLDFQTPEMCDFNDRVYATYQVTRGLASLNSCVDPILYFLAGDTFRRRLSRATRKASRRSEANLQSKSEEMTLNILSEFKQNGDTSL
Procedure, shortened: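 HEK293 cells stably expressing rat brain P2Y1 receptor, grown on coverslips, loaded 30 min with 2 μM Fura 2-AM in HEPES-buffered saline pH 7.4. Continuous superfusion with 35 °C HBS containing varying nucleotide concentrations. Single-cell fluorescence at 340/380 nm excitation, 500 nm emission. EC50 from concentration–response of ΔF340/F380, averaged over 60–100 cells; at least three separate experiments; ATP as reference.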

Half life was determined = conditions: pH 1.4, 37 °C

| Km (NTPDase1) [µM] | Vmax (Bos taurus) [µmol/min/mg] | half-life [1] [h] | Hydrolysis rate constant [2] [s⁻¹] | EC50 (P2Y purinoceptor 1) [nM] | half-life (Half life was determined) [h] | SMILES |
| --- | --- | --- | --- | --- | --- | --- |
| 12.9 | 1.9 |  |  |  |  | Nc1nc(Cl)nc2c1ncn2[C@@H]1O[C@H](COP(=O)([O-])OP(=O)([O-])OP(=O)([O-])[O-])[C@@H](O)[C@H]1O.[Na+].[Na+].[Na+].[Na+] |
| 7.2 | 0.88 | 2.7 | 7.2e-05 |  |  | [BH3-]P(=O)(OC[C@H]1O[C@@H](n2cnc3c(N)nc(Cl)nc32)[C@H](O)[C@@H]1O)OP(=O)([O-])OP(=O)([O-])[O-].[Na+].[Na+].[Na+].[Na+] (stereo partly drawn) |
| 62 | 1.9 |  |  | 1 |  | CSc1nc(N)c2ncn([C@@H]3O[C@H](COP(=O)([O-])OP(=O)([O-])OP(=O)([O-])[O-])[C@@H](O)[C@H]3O)c2n1.[Na+].[Na+].[Na+].[Na+] |
| 13.8 | 0.78 |  |  | 200 |  | [BH3-]P(=O)(OC[C@H]1O[C@@H](n2cnc3c(N)ncnc32)[C@H](O)[C@@H]1O)OP(=O)([O-])OP(=O)([O-])[O-].[Na+].[Na+].[Na+].[Na+] (stereo partly drawn) |
| 17.4 | 0.89 |  |  | 2.6 | 5.9 | [BH3-]P(=O)(OC[C@H]1O[C@@H](n2cnc3c(N)nc(SC)nc32)[C@H](O)[C@@H]1O)OP(=O)([O-])OP(=O)([O-])[O-].[Na+].[Na+].[Na+].[Na+] (stereo partly drawn) |

| SMILES | Km (NTPDase1) [µM] | Vmax (Bos taurus) [µmol/min/mg] | half-life [1] [h] | Hydrolysis rate constant [2] [s⁻¹] | EC50 (P2Y purinoceptor 1) [nM] | half-life (Half life was determined) [h] |
| --- | --- | --- | --- | --- | --- | --- |
| Nc1ncnc2c1ncn2[C@@H]1O[C@H](COP(=O)([O-])OP(=O)([O-])OP(=O)([O-])[O-])[C@@H](O)[C@H]1O.[Na+].[Na+].[Na+].[Na+] | 15.9 | 2.4 |  |  |  |  |
